# Many of the other results were omitted from the sample, so hits are more common in it than they were.
# Diaph inh CS: counter-screen for diaphorase-based assays: diaphorase inhibitors and chemical oxidizers; 190,000 compounds, 0.69% hits; inhibition, % at 20 µM; diaphorase resazurin-to-resorufin fluorescence, NADH, 16 min; bacterial (C. kluyveri) enzyme, not human;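 active = primary screen inhibition at 20 µM above a set limit, cut at about 50% in these data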;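 note: plate controls were DMSO with full reaction for no effect and wells lacking NADH for full effect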
#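 System: Diaphorase enzyme from Clostridium kluyveri | Amount: Enzyme working solution with 0.14 U/mL diaphorase | Benchmarks: No-NADH positive control and DMSO neutral control | Signal: Fluorescence of resorufin formed from resazurin, Ex 544/Em 590 nm | Schedule: 16-min room-temperature incubation before reading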
# G6PDH CS: L. mesenteroides G6PDH inhibition counter-screen. Purified L. mesenteroides G6PDH, diaphorase/resazurin coupled fluorescence, 45 min. AID 1020. inhibition, % at 5 µM. 200,000 compounds, 0.12% hits
# Lmaj promast: reduces viability of Leishmania major promastigotes. inhibition, % at 10 µM. resazurin fluorescence viability. 200,000 compounds, 9% hits;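 note: promastigotes grown with compound for 44 hours at 28 °C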
# Redox H2O2 prof: compounds producing H2O2 with reducing agent – biochemical, NIH compound library profiling, artefact control for MLSCN library redox annotation, primary screen. 200,000 compounds, 0.03% hits. DTT-dependent redox cycling H2O2, phenol red/HRP absorbance; 100% = 100 µM peroxide control, 0% = buffer. activation, % at 10 µM;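 active = activation of at least 50% relative to the plate's high and low controls in the primary single-dose screen; inactive = activation below 50%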;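 note: compound incubated with DTT at 0.8 mM final as the reducing agent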
# Diaphorase act: diaphorase activation or chemical reduction counter-screen. Diaphorase/resazurin coupled assay, resorufin fluorescence, 16 min; stronger effect = higher value; 1 = vehicle wells, 0 = NADH-free wells. activation factor at 20 µM. 190,000 compounds, 0.005% hits;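 active = diaphorase activity raised at least twofold by the compound at 20 µM; inactive = activation factor below 2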
#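 Assay system: Purified diaphorase enzyme from Clostridium kluyveri | Amount: Enzyme 0.07 U/mL final | Dosing: Compound 20 µM once, DMSO 1% | Timing: 16 min reaction at room temperature | Detection: Fluorescence, excitation 544 nm and emission 590 nm | Evaluation: Higher resorufin formation from activation or reduction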
# PfG6PD inh: PfG6PD (Plasmodium falciparum) enzyme inhibition | 350,000 compounds, 0.78% hits | inhibition, % at 20 µM | PfGluPho enzyme, NADPH resazurin-diaphorase fluorescence | AID 504690;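 active = inhibition reaching at least a set limit at 20 µM in the primary screen, cut at about 59% in these data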;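 note: 0% = DMSO wells with substrate and 100% = DMSO wells lacking glucose-6-phosphate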
# The depositor's hits bear a star; . = no result given. Cut-off read from the data, not from the text of the source, unless noted: active = inhibition above about 50%; inactive = the rest.
SMILES,Diaph inh CS,G6PDH CS,Lmaj promast,Redox H2O2 prof,Diaphorase act,PfG6PD inh
CC(C)c1ccc(OCCCN2CCCC2)cc1,.,.,.,.,.,-3
CCCCCCCn1c(=O)c(C(=O)OC)c(N)c2ccccc21,.,.,.,.,.,6
c1ccc2nc(-c3ccc(N4CCOCC4)cc3)ccc2c1,10,-20,-7,2,0.9,-10
Cc1ccc(N(CC(=O)NCc2ccc3c(c2)OCO3)S(=O)(=O)c2c(C)noc2C)cc1,30,17,59*,-1,0.7,-4
Clc1ccc(C2=C3CCCCn4c(-c5ccccc5)c[n+](c43)C2)cc1,4,21,100*,3,1,19
Cc1noc(C)c1S(=O)(=O)N1CCC(C(=O)N2CCN(c3ccc(Cl)cc3)CC2)CC1,22,3,68*,-1,0.8,-3
COc1cccc(CC2(CO)CCCN(Cc3cc4ccccc4[nH]3)C2)c1 (centres undefined),5,7,74*,9,0.9,12
c1ccc(C2Nc3ccccc3-c3nc4ccccc4n32)cc1 (centres undefined),19,6,69*,0,0.8,10
Cc1cc(OCCOCCN(C)C)ccc1Cl,29,5,89*,0,0.7,0
C#CC[N+](C)(C)CCCCCCCC,6,5,-2,0,0.9,-3
Cc1nc2sc(C(c3ccco3)N3CCC(Cc4ccccc4)CC3)c(O)n2n1 (centres undefined),8,12,-7,-2,0.9,12
O=[N+]([O-])c1ccc(SCCc2ccccn2)cc1,.,.,.,.,.,43
CC(C)C(c1nnnn1Cc1ccco1)N1CCN(C2CCCC2)CC1 (centres undefined),14,11,1,0,0.9,7
COC(=O)C1=CN(Cc2ccc(OC)cc2)C=C(C(=O)OC)C1c1cc(OC)c(OC)c(OC)c1,.,.,.,.,.,11
Cc1ccccc1CS(=O)(=O)c1cn(CC(=O)N2CCOCC2)c2ccccc12,.,.,.,.,.,7
O=C(CN1CCN(Cc2cccc(F)c2)CC1)NCc1ccccc1,.,.,.,.,.,1
CCS(=O)(=O)N1CCCC(C(=O)NCCN2CCC(Cc3ccccc3)CC2)C1 (centres undefined),15,5,90*,0,0.8,3
Cc1nn(C2CCS(=O)(=O)C2)c(Cl)c1/C=C/C(=O)OCC(=O)c1c[nH]c2ccccc12 (centres undefined),30,-3,60*,0,0.7,8
CCCNS(=O)(=O)c1ccc(CCC(=O)N2CCN(c3ccc(F)cc3)CC2)cc1,3,-4,57*,0,1,4
Cc1ccc(-c2c3c(nc4sc(C(N)=O)c(N)c24)CCCC3)o1,31,10,5,1,0.7,15
C=CCN(CC=C)C(=O)c1ccc(OC2CCN(Cc3ccccn3)CC2)cc1,7,11,59*,0,0.9,-9
Cn1c(C(=O)NCCN2CCN(Cc3ccccc3)CC2)cc2c(=O)n(C)c3ccccc3c21,.,.,.,.,.,35
Cc1ccc(NC(=O)CSCC(=O)N2CCCc3ccccc32)cc1,.,.,.,.,.,6
CCN(CC(=O)Nc1cc(C)nn1-c1nc(C)cc(C)n1)Cc1ccccc1,16,-4,53*,0,0.8,-18
O=C(CN1CC(=O)Oc2ccccc21)OCC(=O)c1ccc(F)cc1,51*,28,7,-1,0.5,-21
Cc1cccc(/C=N/NC(=O)C(C)Nc2cccc3ccccc23)n1 (centres undefined),28,50*,6,0,0.7,6
O=C(C1CCCCC1)N1C[C@H](n2cc(C3CC3)nn2)[C@@H](O)C[C@@H]1c1ccc(Cl)cc1,.,.,.,.,.,8
OC(COC(c1ccc(Cl)cc1)c1ccc(Cl)cc1)CN1CCCC1 (centres undefined),2,1,100*,0,1,-20
CCOC(=O)C1CCN(CCC(=O)Nc2ccc(Cl)cc2)CC1,13,8,91*,5,0.9,-5
Cc1cc(C)cc(NC(=S)NCCN2CCOCC2)c1,.,.,-2,2,.,-2
